{"data": "Assay results collected from several papers", "target": "Tyrosine-protein kinase Fes/Fps (FES, Homo sapiens, UniProt P07332)", "note": "Compare with care: the assays were run in different laboratories."}
{"Structure (SMILES)": "CNC(=O)c1cc(Oc2ccc(NC(=O)Nc3ccc(Cl)c(C(F)(F)F)c3)cc2)ccn1", "effect on": "cell-free assay", "concentration": "0.5 µM", "quantity": "remaining signal", "result": "104%"}
{"Structure (SMILES)": "Cc1ccc(C(=O)Nc2ccc(CN3CCN(C)CC3)c(C(F)(F)F)c2)cc1C#Cc1cnc2cccnn12", "effect on": "enzyme activity", "concentration": "23.5 nM", "quantity": "remaining activity", "result": "100%"}
{"Structure (SMILES)": "CCC(=O)N[C@@H]1CC[C@H](C(=O)N(C)c2ccc(-c3nc4ccccc4o3)cc2)C1", "effect on": "cell-free assay", "method": "competition with immobilised ligand", "concentration": "1 µM", "quantity": "remaining binding", "result": "96%"}
{"Structure (SMILES)": "CCN(CC)c1ccc(C2=NNC(=O)CC2C)cc1[N+](=O)[O-] (stereo not shown)", "effect on": "enzyme activity", "action": "inhibitor", "concentration": "10 µM", "quantity": "remaining activity", "result": "103%"}
{"Structure (SMILES)": "CSc1cccnc1N1CCN(Cc2nc3ccccc3[nH]2)CC1", "effect on": "cell-free assay", "method": "competition with immobilised ligand", "concentration": "1 µM", "quantity": "remaining binding", "result": "98%"}
{"Structure (SMILES)": "CC(C)(C)c1nc2c(s1)c1nc(N)ncc1c1ccc(NS(=O)(=O)c3c(F)cccc3F)c(F)c12", "effect on": "enzyme activity", "action": "inhibitor", "method": "radiometric", "concentration": "1 µM", "quantity": "remaining activity", "result": "93%"}
{"Structure (SMILES)": "COc1cc2nccc(Oc3ccc(NC(=O)c4c5n(n(-c6ccc(F)cc6)c4=O)CCCC5)cc3)c2cc1OC", "effect on": "enzyme activity", "action": "inhibitor", "concentration": "0.1 µM", "quantity": "inhibition", "result": "-3%"}
{"Structure (SMILES)": "O=c1cc(-c2cccc3c2Sc2ccccc2S3)oc(N2CCOCC2)c1", "effect on": "enzyme activity", "action": "inhibitor", "concentration": "0.5 µM", "quantity": "remaining activity", "result": "104%"}
{"Structure (SMILES)": "Cc1ccc(NC(=O)c2ccc(C)c(C(F)(F)F)c2)cc1C#Cc1nn(C2CCC(O)CC2)c2ncnc(N)c12 (stereo not shown)", "effect on": "cell-free assay", "concentration": "10 µM", "quantity": "remaining signal", "result": "34%"}
{"Structure (SMILES)": "Cc1ccc(NC(=O)c2ccc(CN3CCN(C)CC3)cc2)cc1Nc1nccc(-c2cncc(-c3oncc3C)c2)n1", "effect on": "enzyme activity", "action": "inhibitor", "concentration": "0.5 µM", "quantity": "remaining activity", "result": "≤ 50%"}
{"Structure (SMILES)": "O=C(Nc1cnn(-c2csc(C(=O)NC3COC3)c2)c1)Nc1c(F)cccc1Cl", "effect on": "enzyme activity", "action": "inhibitor", "concentration": "5 µM", "quantity": "remaining activity", "result": "87.8%"}
{"Structure (SMILES)": "NS(=O)(=O)c1cc(NC(=O)Cc2ccccc2)ccc1Oc1cccc(Cl)c1", "effect on": "cell-free assay", "method": "competition with immobilised ligand", "concentration": "1 µM", "quantity": "remaining binding", "result": "92%"}
{"Structure (SMILES)": "CNc1cc(Oc2cc(C(=O)Nc3cc(N4CCN(C)CC4)cc(C(F)(F)F)c3)ccc2C)ncn1", "effect on": "target engagement in cells", "action": "inhibitor", "method": "chemoproteomics", "cell line": "Huh-7", "concentration": "1 µM", "quantity": "inhibition", "result": "-21.4%"}
{"Structure (SMILES)": "Cc1sc(C(=O)NC2COC2)cc1-n1cc(NC(=O)Nc2c(F)cccc2Cl)cn1", "effect on": "enzyme activity", "action": "inhibitor", "concentration": "10 µM", "quantity": "remaining activity", "result": "93.7%"}
{"Structure (SMILES)": "O=C(O)[C@@H]1[C@@H](Cn2nnc3ccccc3c2=O)CC[C@H]1C(=O)c1ccc(OCCC2CCOCC2)cc1", "effect on": "cell-free assay", "method": "competition with immobilised ligand", "concentration": "1 µM", "quantity": "remaining binding", "result": "100%"}
{"Structure (SMILES)": "CN1CC(Oc2cnc(C#N)cc2-c2ccn3nc(NC(=O)C4CC4)cc3c2)C1", "effect on": "enzyme activity", "action": "inhibitor", "concentration": "1 µM", "quantity": "inhibition", "result": "8%"}
{"Structure (SMILES)": "CN(c1ccnc(CNc2nc(Nc3ccc4c(c3)CC(=O)N4)ncc2C(F)(F)F)n1)S(C)(=O)=O", "effect on": "cell-free assay", "method": "competition with immobilised ligand", "concentration": "1 µM", "quantity": "remaining binding", "result": "74%"}
{"Structure (SMILES)": "CCCS(=O)(=O)Nc1ccc(F)c(C(=O)c2c[nH]c3ncc(-c4ccc(Cl)cc4)cc23)c1F", "effect on": "enzyme activity", "action": "inhibitor", "concentration": "1 µM", "quantity": "inhibition", "result": "< 20%"}
{"Structure (SMILES)": "COc1ccc2c(O[C@@H]3C[C@H]4C(=O)N[C@]5(C(=O)O)CC5/C=C\\CCCCC[C@H](NC(=O)OC5CCCC5)C(=O)N4C3)cc(-c3csc(NC(=O)C(C)C)n3)nc2c1C (stereo partly shown)", "effect on": "cell-free assay", "method": "competition with immobilised ligand", "concentration": "1 µM", "quantity": "remaining binding", "result": "100%"}
{"Structure (SMILES)": "CNCc1ccc(-c2cc(-c3nc(-c4ccc(S(=O)(=O)C(C)C)cc4)cnc3N)on2)cc1", "effect on": "enzyme activity", "action": "inhibitor", "concentration": "0.4 µM", "quantity": "inhibition", "result": "0%"}
{"Structure (SMILES)": "COc1ccc2c(c1)O[C@H](c1ccc(OC)c(OC)c1)C[C@@H]2NC(=O)C1(c2ccc3c(c2)OC(F)(F)O3)CC1", "effect on": "cell-free assay", "method": "competition with immobilised ligand", "concentration": "1 µM", "quantity": "remaining binding", "result": "97%"}
{"Structure (SMILES)": "COc1cc2ncnc(Nc3ccc(Oc4ccccc4)c(C)c3C)c2cc1OC", "effect on": "enzyme activity", "action": "inhibitor", "concentration": "1 µM", "quantity": "inhibition", "result": "7%"}
